Measured values reported in ChEMBL document CHEMBL3044673, “Design, synthesis and insecticidal activity of novel phenylpyrazoles containing a 2,2,2-trichloro-1-alkoxyethyl moiety” (2010).

How the values were obtained:
Assay type in all cases: functional
Plutella xylostella [1] = assay: Insecticidal activity against Plutella xylostella (diamondback moth) grown on compound pre-treated fresh cabbage leaves assessed as insect mortality at 50 mg/kg measured 3 days post compound treatment by leaf-dip method
Outline: (§1)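 Leaf-dip stomach-toxicity assay on laboratory-reared diamondback moth. Test solutions came from a 200 mg L^-1 stock in dimethylformamide, diluted with water containing TW-20. Control leaves were treated with water and dimethylformamide. Tests were held at 25±1 °C, percentage mortality was scored 3 days after treatment, and each treatment was run three times.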

Aphis craccivora [2] = assay: Insecticidal activity against Aphis craccivora (cowpea aphid) infested tender soybean shoots exposed to 10 mg/kg test compound solution assessed as insect mortality measured 24 hr post compound treatment; conditions: Aphis craccivora, 24 h
Outline: (§2)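 Soybean tender shoots carrying 60 aphids were dipped in test solutions. Solutions were made from a 200 mg L^-1 stock in dimethylformamide, diluted with water containing TW-20. Insects were laboratory-reared, tests were held at 25±1 °C, and mortality was scored.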

Aphis craccivora [3] = assay: Insecticidal activity against Aphis craccivora (cowpea aphid) infested tender soybean shoots exposed to 200 mg/kg test compound solution assessed as insect mortality measured 24 hr post compound treatment; outline: as §2
Plutella xylostella [4] = assay: Insecticidal activity against Plutella xylostella (diamondback moth) grown on compound pre-treated fresh cabbage leaves assessed as insect mortality at 5 mg/kg measured 3 days post compound treatment by leaf-dip method; conditions: Plutella xylostella; outline: as §1
Plutella xylostella [5] = assay: Insecticidal activity against Plutella xylostella (diamondback moth) grown on compound pre-treated fresh cabbage leaves assessed as insect mortality at 200 mg/kg measured 3 days post compound treatment by leaf-dip method; outline: as §1
Culex pipiens pallens [6] = assay: Insecticidal activity against Culex pipiens pallens (mosquito) assessed as insect mortality at 50 ug/kg measured 1 day post compound treatment; conditions: 24 h
Outline: (§3)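 Fourth-instar Culex pipiens pallens larvae, 20 per test, were laboratory-reared and placed in 100 mL of test solution made by adding 1 mL of compound dilution to 99 mL of water. Tests were held at 25±1 °C, percentage mortality was scored 1 day after treatment, and each test was run three times.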

Plutella xylostella [7] = assay: Insecticidal activity against Plutella xylostella (diamondback moth) grown on compound pre-treated fresh cabbage leaves assessed as insect mortality at 2.5 mg/kg measured 3 days post compound treatment by leaf-dip method; outline: as §1
Aphis craccivora [8] = assay: Insecticidal activity against Aphis craccivora (cowpea aphid) infested tender soybean shoots exposed to 2.5 mg/kg test compound solution assessed as insect mortality measured 24 hr post compound treatment; conditions: Aphis craccivora, 24 h; outline: as §2
Aphis craccivora [9] = assay: Insecticidal activity against Aphis craccivora (cowpea aphid) infested tender soybean shoots exposed to 100 mg/kg test compound solution assessed as insect mortality measured 24 hr post compound treatment; outline: as §2
Plutella xylostella [10] = assay: Insecticidal activity against Plutella xylostella (diamondback moth) grown on compound pre-treated fresh cabbage leaves assessed as insect mortality at 25 mg/kg measured 3 days post compound treatment by leaf-dip method; conditions: Plutella xylostella; outline: as §1
Aphis craccivora [11] = assay: Insecticidal activity against Aphis craccivora (cowpea aphid) infested tender soybean shoots exposed to test compound solution assessed as insect mortality measured 24 hr post compound treatment; outline: as §2
Aphis craccivora [12] = assay: Insecticidal activity against Aphis craccivora (cowpea aphid) infested tender soybean shoots exposed to 25 mg/kg test compound solution assessed as insect mortality measured 24 hr post compound treatment; outline: as §2
Culex pipiens pallens [13] = assay: Insecticidal activity against Culex pipiens pallens (mosquito) assessed as insect mortality at 100 ug/kg measured 1 day post compound treatment; conditions: Culex pipiens, 24 h; outline: as §3
Aphis craccivora [14] = assay: Insecticidal activity against Aphis craccivora (cowpea aphid) infested tender soybean shoots exposed to 5 mg/kg test compound solution assessed as insect mortality measured 24 hr post compound treatment; conditions: Aphis craccivora, 24 h; outline: as §2
Plutella xylostella [15] = assay: Insecticidal activity against Plutella xylostella (diamondback moth) grown on compound pre-treated fresh cabbage leaves assessed as insect mortality at 10 mg/kg measured 3 days post compound treatment by leaf-dip method; conditions: Plutella xylostella; outline: as §1
Culex pipiens pallens [16] = assay: Insecticidal activity against Culex pipiens pallens (mosquito) assessed as insect mortality at 25 ug/kg measured 1 day post compound treatment; conditions: 24 h; outline: as §3
Plutella xylostella [17] = assay: Insecticidal activity against Plutella xylostella (diamondback moth) grown on compound pre-treated fresh cabbage leaves assessed as insect mortality at 100 mg/kg measured 3 days post compound treatment by leaf-dip method; outline: as §1
Aphis craccivora [18] = assay: Ratio of LC50 of ethiprole to LC50 of test compound against Aphis craccivora (cowpea aphid) infested tender soybean shoots exposed to test compound solution assessed as insect mortality measured 24 hr post compound treatment
Aphis craccivora [19] = assay: Insecticidal activity against Aphis craccivora (cowpea aphid) infested tender soybean shoots exposed to 50 mg/kg test compound solution assessed as insect mortality measured 24 hr post compound treatment; outline: as §2
Mythimna separata = assay: Insecticidal activity against Mythimna separata (Oriental armyworm) grown on compound pre-treated corn leaves assessed as insect mortality at 200 mg/kg measured 3 days post compound treatment by leaf-dip method
Culex pipiens pallens [20] = assay: Insecticidal activity against Culex pipiens pallens (mosquito) assessed as insect mortality at 5 ug/kg measured 1 day post compound treatment; conditions: 24 h; outline: as §3
Culex pipiens pallens [21] = assay: Insecticidal activity against Culex pipiens pallens (mosquito) assessed as insect mortality at 10 ug/kg measured 1 day post compound treatment; conditions: 24 h; outline: as §3
Culex pipiens pallens [22] = assay: Insecticidal activity against Culex pipiens pallens (mosquito) assessed as insect mortality at 2.5 ug/kg measured 1 day post compound treatment; conditions: 24 h; outline: as §3

CCCOC(Nc1c([S+]([O-])CC)c(C#N)nn1-c1c(Cl)cc(C(F)(F)F)cc1Cl)C(Cl)(Cl)Cl (configuration not stated)
mortality at 50 mg/kg (Plutella xylostella [1]): 100% | mortality at 10 mg/kg (Aphis craccivora [2]): 100% | mortality at 200 mg/kg (Aphis craccivora [3]): 100% | mortality at 5 mg/kg (Plutella xylostella [4]): 27% | mortality at 200 mg/kg (Plutella xylostella [5]): 100% | mortality at 0.05 mg/kg (Culex pipiens pallens [6]): 100% | mortality at 2.5 mg/kg (Plutella xylostella [7]): 0% | mortality at 2.5 mg/kg (Aphis craccivora [8]): 89% | mortality at 100 mg/kg (Aphis craccivora [9]): 100% | mortality at 25 mg/kg (Plutella xylostella [10]): 87% | LC50 (Aphis craccivora [11]): 1.4873 mg/kg | mortality at 25 mg/kg (Aphis craccivora [12]): 100% | mortality at 0.1 mg/kg (Culex pipiens pallens [13]): 100% | mortality at 5 mg/kg (Aphis craccivora [14]): 100% | mortality at 10 mg/kg (Plutella xylostella [15]): 44% | mortality at 0.025 mg/kg (Culex pipiens pallens [16]): 0% | mortality at 100 mg/kg (Plutella xylostella [17]): 100% | RatioLC50 (Aphis craccivora [18]): 7.9 | mortality at 50 mg/kg (Aphis craccivora [19]): 100%

CCCOC(Nc1c([S+](C)[O-])c(C#N)nn1-c1c(Cl)cc(C(F)(F)F)cc1Cl)C(Cl)(Cl)Cl (configuration not stated)
mortality at 50 mg/kg (Plutella xylostella [1]): 100% | mortality at 10 mg/kg (Aphis craccivora [2]): 100% | mortality at 200 mg/kg (Aphis craccivora [3]): 100% | mortality at 5 mg/kg (Plutella xylostella [4]): 30% | mortality at 200 mg/kg (Plutella xylostella [5]): 100% | mortality at 0.05 mg/kg (Culex pipiens pallens [6]): 100% | mortality at 2.5 mg/kg (Plutella xylostella [7]): 0% | mortality at 2.5 mg/kg (Aphis craccivora [8]): 0% | mortality at 100 mg/kg (Aphis craccivora [9]): 100% | mortality at 25 mg/kg (Plutella xylostella [10]): 100% | LC50 (Aphis craccivora [11]): 2.7616 mg/kg | mortality at 25 mg/kg (Aphis craccivora [12]): 100% | mortality at 0.1 mg/kg (Culex pipiens pallens [13]): 100% | mortality at 200 mg/kg (Mythimna separata): 40% | mortality at 5 mg/kg (Aphis craccivora [14]): 91% | mortality at 10 mg/kg (Plutella xylostella [15]): 71% | mortality at 0.025 mg/kg (Culex pipiens pallens [16]): 50% | mortality at 100 mg/kg (Plutella xylostella [17]): 100% | RatioLC50 (Aphis craccivora [18]): 4.3 | mortality at 50 mg/kg (Aphis craccivora [19]): 100%

COC(Nc1c([S+](C)[O-])c(C#N)nn1-c1c(Cl)cc(C(F)(F)F)cc1Cl)C(Cl)(Cl)Cl (configuration not stated)
mortality at 50 mg/kg (Plutella xylostella [1]): 100% | mortality at 10 mg/kg (Aphis craccivora [2]): 100% | mortality at 200 mg/kg (Aphis craccivora [3]): 100% | mortality at 5 mg/kg (Plutella xylostella [4]): 88% | mortality at 200 mg/kg (Plutella xylostella [5]): 100% | mortality at 0.05 mg/kg (Culex pipiens pallens [6]): 50% | mortality at 2.5 mg/kg (Plutella xylostella [7]): 34% | mortality at 2.5 mg/kg (Aphis craccivora [8]): 0% | mortality at 100 mg/kg (Aphis craccivora [9]): 100% | mortality at 25 mg/kg (Plutella xylostella [10]): 100% | LC50 (Aphis craccivora [11]): 2.8848 mg/kg | mortality at 25 mg/kg (Aphis craccivora [12]): 100% | mortality at 0.1 mg/kg (Culex pipiens pallens [13]): 100% | mortality at 5 mg/kg (Aphis craccivora [14]): 88% | mortality at 10 mg/kg (Plutella xylostella [15]): 91% | mortality at 100 mg/kg (Plutella xylostella [17]): 100% | RatioLC50 (Aphis craccivora [18]): 4.2 | mortality at 50 mg/kg (Aphis craccivora [19]): 100%

CCSc1c(C#N)nn(-c2c(Cl)cc(C(F)(F)F)cc2Cl)c1NC(OCCF)C(Cl)(Cl)Cl (configuration not stated)
mortality at 50 mg/kg (Plutella xylostella [1]): 100% | mortality at 0.005 mg/kg (Culex pipiens pallens [20]): 0% | mortality at 10 mg/kg (Aphis craccivora [2]): 11% | mortality at 0.01 mg/kg (Culex pipiens pallens [21]): 100% | mortality at 200 mg/kg (Aphis craccivora [3]): 100% | mortality at 5 mg/kg (Plutella xylostella [4]): 0% | mortality at 200 mg/kg (Plutella xylostella [5]): 100% | mortality at 0.05 mg/kg (Culex pipiens pallens [6]): 100% | mortality at 100 mg/kg (Aphis craccivora [9]): 100% | mortality at 25 mg/kg (Plutella xylostella [10]): 100% | mortality at 25 mg/kg (Aphis craccivora [12]): 29% | mortality at 0.1 mg/kg (Culex pipiens pallens [13]): 100% | mortality at 200 mg/kg (Mythimna separata): 20% | mortality at 5 mg/kg (Aphis craccivora [14]): 0% | mortality at 10 mg/kg (Plutella xylostella [15]): 29% | mortality at 0.025 mg/kg (Culex pipiens pallens [16]): 100% | mortality at 100 mg/kg (Plutella xylostella [17]): 100% | mortality at 50 mg/kg (Aphis craccivora [19]): 100%

COC(Nc1c(SC)c(C#N)nn1-c1c(Cl)cc(C(F)(F)F)cc1Cl)C(Cl)(Cl)Cl (configuration not stated)
mortality at 50 mg/kg (Plutella xylostella [1]): 100% | mortality at 0.005 mg/kg (Culex pipiens pallens [20]): 100% | mortality at 10 mg/kg (Aphis craccivora [2]): 89% | mortality at 0.01 mg/kg (Culex pipiens pallens [21]): 100% | mortality at 200 mg/kg (Aphis craccivora [3]): 100% | mortality at 5 mg/kg (Plutella xylostella [4]): 76% | mortality at 200 mg/kg (Plutella xylostella [5]): 100% | mortality at 0.05 mg/kg (Culex pipiens pallens [6]): 100% | mortality at 2.5 mg/kg (Plutella xylostella [7]): 25% | mortality at 2.5 mg/kg (Aphis craccivora [8]): 0% | mortality at 100 mg/kg (Aphis craccivora [9]): 100% | mortality at 25 mg/kg (Plutella xylostella [10]): 100% | mortality at 25 mg/kg (Aphis craccivora [12]): 94% | mortality at 0.1 mg/kg (Culex pipiens pallens [13]): 100% | mortality at 5 mg/kg (Aphis craccivora [14]): 43% | mortality at 10 mg/kg (Plutella xylostella [15]): 86% | mortality at 0.025 mg/kg (Culex pipiens pallens [16]): 100% | mortality at 0.0025 mg/kg (Culex pipiens pallens [22]): 70% | mortality at 100 mg/kg (Plutella xylostella [17]): 100% | mortality at 50 mg/kg (Aphis craccivora [19]): 100%

CC[S+]([O-])c1c(C#N)nn(-c2c(Cl)cc(C(F)(F)F)cc2Cl)c1N (configuration not stated) [ETHIPROLE]
mortality at 50 mg/kg (Plutella xylostella [1]): 100% | mortality at 10 mg/kg (Aphis craccivora [2]): 31% | mortality at 200 mg/kg (Aphis craccivora [3]): 100% | mortality at 5 mg/kg (Plutella xylostella [4]): 0% | mortality at 200 mg/kg (Plutella xylostella [5]): 100% | mortality at 0.05 mg/kg (Culex pipiens pallens [6]): 100% | mortality at 100 mg/kg (Aphis craccivora [9]): 100% | mortality at 25 mg/kg (Plutella xylostella [10]): 69% | LC50 (Aphis craccivora [11]): 11.7263 mg/kg | mortality at 25 mg/kg (Aphis craccivora [12]): 100% | mortality at 0.1 mg/kg (Culex pipiens pallens [13]): 100% | mortality at 200 mg/kg (Mythimna separata): 0% | mortality at 5 mg/kg (Aphis craccivora [14]): 0% | mortality at 10 mg/kg (Plutella xylostella [15]): 23% | mortality at 0.025 mg/kg (Culex pipiens pallens [16]): 50% | mortality at 100 mg/kg (Plutella xylostella [17]): 100% | mortality at 50 mg/kg (Aphis craccivora [19]): 100%
